Measurements pooled from the literature.
Target: 1-phosphatidylinositol 3-phosphate 5-kinase (PIKFYVE, Homo sapiens, UniProt Q9Y2I7)

Structure (SMILES) | observed | technique | concentration | remaining binding
Cc1cnc(Nc2ccc(C(=O)N3CCC(N4CCCC4)CC3)cc2)nc1-c1cc2ccccc2s1 | binding | competition with immobilised ligand | 1 µM | 79%
c1cncc(-c2cccc(Nc3nccc(NC4CCCCC4)n3)c2)c1 | binding | competition with immobilised ligand | 10 µM | 29%
CN(CCCC(F)(F)F)c1nccc(-c2cnn3ncccc23)n1 | binding | – | 1 µM | 45%
COc1cccc(CNC(=O)c2nc3scc(COCc4ccc(C(=O)O)cc4)c3c(=O)[nH]2)c1 | cell-free assay | competition with immobilised ligand | 1 µM | 100%
Cc1cnn2ncc(-c3ccnc(N(C)C)n3)c2c1 | binding | – | 1 µM | 87%
O=C(NCCCN1CCOCC1)c1ccc(Nc2ncc(Cl)c(-c3ccc(Cl)s3)n2)cc1 | binding | competition with immobilised ligand | 1 µM | 53%
F[C@@H]1CCN(c2nccc(-c3cnn4ncccc34)n2)C1 | binding | – | 1 µM | 82%
O=C(c1ccc(Nc2nccc(-c3cc4ccccc4s3)n2)cc1)N1CCC(N2CCCC2)CC1 | binding | competition with immobilised ligand | 1 µM | 0.6%
N[C@@H]1CCN(c2nccc(-c3cnn4ncccc34)n2)C1 | binding | – | 1 µM | 78%
O=C(Nc1c[nH]nc1C(=O)NC1CCNCC1)c1cc(F)cc(F)c1 | binding | competition with immobilised ligand | 1 µM | 86%
CSc1cccnc1N1CCN(Cc2nc3ccccc3[nH]2)CC1 | cell-free assay | competition with immobilised ligand | 1 µM | 100%
C[C@H]1CCN(c2nccc(-c3cnn4ncccc34)n2)C1 | binding | – | 1 µM | 100%
CN1CCN(c2cnc3c(C4CCN(C(=O)c5ccc(OC(F)(F)F)cc5N)CC4)ncnc3c2)CC1 | cell-free assay | competition with immobilised ligand | 1 µM | 98%
Nc1ncc2c(n1)-c1c([nH]c3ccc(C#CC4CC4)cc13)CCCC2 | binding | competition with immobilised ligand | 1 µM | 9.8%
COc1cc(-c2cn(C3CCc4c(F)cccc4N(CC(F)(F)F)C3=O)nn2)ccc1-n1cnc(C)c1 (stereo not drawn) | cell-free assay | competition with immobilised ligand | 1 µM | 100%
COc1cnc(Nc2cccc(S(N)(=O)=O)c2)nc1N1CCN(c2ccccc2)CC1 | binding | competition with immobilised ligand | 1 µM | 85%
CN([C@@H]1CCc2c(CC(=O)O)c3ccccc3n2C1)S(=O)(=O)c1ccc(F)cc1 | cell-free assay | competition with immobilised ligand | 1 µM | 100%
CN(C)c1nccc(-c2cnn3ncccc23)n1 | binding | – | 1 µM | 100%
